Measured values taken from ChEMBL document CHEMBL2417469, “Synthesis of novel analogs of 2-pyrazoline obtained from [(7-chloroquinolin-4-yl)amino]chalcones and hydrazine as potential antitumor and antimalarial agents” (Eur J Med Chem, 2013).

Columns and labels:
COLO 205 = assay: Cytotoxicity against human COLO205 cells after 48 hrs by SRB assay; format: functional; details: COLO 205, 48 h
How it was run: (§1)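 NCI 60-cell-line screen. Cells preincubated 24 h at 37 °C, 5% CO2; time-zero plates TCA-fixed. Compounds dissolved in DMSO and tested at five concentrations (100, 10, 1.0, 0.1, 0.01 µM) for 48 h continuous exposure. Adherent cells fixed with cold TCA (10% final), then SRB stained; absorbance at 515 nm. GI50, TGI and LC50 calculated from growth relative to time-zero and untreated controls.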

NCI-H460 = assay: Cytotoxicity against human NCI-H460 cells after 48 hrs by SRB assay; format: functional; details: NCI-H460, 48 h; how it was run: as §1
ACHN = assay: Cytotoxicity against human ACHN cells after 48 hrs by SRB assay; format: functional; details: for CC50: read-out: LC50 (the source's name); how it was run: as §1
OVCAR-5 = assay: Cytotoxicity against human OVCAR5 cells after 48 hrs by SRB assay; format: functional; details: OVCAR-5, 48 h; how it was run: as §1
HL-60(TB) = assay: Cytotoxicity against human HL-60(TB) cells after 48 hrs by SRB assay; format: functional; details: HL-60, 48 h; for CC50: read-out: LC50 (the source's name); how it was run: as §1
NCI/ADR-RES = assay: Cytotoxicity against human NCI/ADR-RES cells after 48 hrs by SRB assay; format: functional; details: for CC50: read-out: LC50 (the source's name); how it was run: as §1
SK-MEL-5 = assay: Cytotoxicity against human SK-MEL-5 cells after 48 hrs by SRB assay; format: functional; details: SK-MEL-5, 48 h; how it was run: as §1
OVCAR-3 = assay: Cytotoxicity against human OVCAR3 cells after 48 hrs by SRB assay; format: functional; details: OVCAR-3, 48 h; how it was run: as §1
SW-620 = assay: Cytotoxicity against human SW620 cells after 48 hrs by SRB assay; format: functional; details: SW-620, 48 h
How it was run: (§2)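 NCI 60-cell screen. Cells grew 24 h (37 °C, 5% CO2) before compound was added. Compounds were in DMSO and diluted in medium with gentamicin, then tested at five levels (100, 10, 1.0, 0.1, 0.01 µM) with 48 h continuous exposure. Adherent cells were fixed with TCA (10% final) and stained with 0.4% SRB, absorbance read at 515 nm. A time-zero plate was included. LC50 is the concentration giving 50% loss of protein relative to time zero.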

T47D = assay: Cytotoxicity against human T47D cells after 48 hrs by SRB assay; format: functional; how it was run: as §2
NCI-H522 = assay: Cytotoxicity against human NCI-H522 cells after 48 hrs by SRB assay; format: functional; details: NCI-H522, 48 h; for CC50: read-out: LC50 (the source's name); how it was run: as §1
RPMI-8226 = assay: Cytotoxicity against human RPMI8226 cells after 48 hrs by SRB assay; format: functional; details: RPMI-8226, 48 h; how it was run: as §1
SF-295 = assay: Cytotoxicity against human SF295 cells after 48 hrs by SRB assay; format: functional; details: SF-295, 48 h; how it was run: as §1
UACC-257 = assay: Cytotoxicity against human UACC257 cells after 48 hrs by SRB assay; format: functional; details: UACC-257, 48 h; how it was run: as §2
BT-549 = assay: Cytotoxicity against human BT549 cells after 48 hrs by SRB assay; format: functional; details: BT-549, 48 h; how it was run: as §1
HOP-62 = assay: Cytotoxicity against human HOP62 cells after 48 hrs by SRB assay; format: functional; details: HOP-62, 48 h; how it was run: as §1
K562 = assay: Cytotoxicity against human K562 cells after 48 hrs by SRB assay; format: functional; details: K562, 48 h; how it was run: as §1
[1] = Cytotoxicity against human EKVX cells after 48 hrs by SRB assay; format: functional; how it was run: as §1
NCI-H23 = assay: Cytotoxicity against human NCI-H23 cells after 48 hrs by SRB assay; format: functional; details: NCI-H23, 48 h; for CC50: read-out: LC50 (the source's name); how it was run: as §1
MOLT-4 = assay: Cytotoxicity against human MOLT4 cells after 48 hrs by SRB assay; format: functional; details: MOLT-4, 48 h; how it was run: as §1
SNB-75 = assay: Cytotoxicity against human SNB75 cells after 48 hrs by SRB assay; format: functional; details: SNB-75, 48 h; how it was run: as §2
SN12C = assay: Cytotoxicity against human SN12C cells after 48 hrs by SRB assay; format: functional; how it was run: as §1
Plasmodium falciparum = assay: Antimalarial activity against Plasmodium falciparum NF54 infected in human serum at 20 ug/ml after 48 hrs by fluorometric method; format: functional
How it was run: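 Asynchronous P. falciparum NF54 at 1.5–2% parasitemia, 5% hematocrit in RPMI with 10% human serum, exposed 48 h at 37 °C under 90% N2/5% CO2/5% O2 at the stated concentration; parasite DNA stained with ethidium bromide after proteinase K lysis; viability % = (Flu treated − medium)/(Flu untreated − medium) ×100; triplicate.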

[2] = Toxicity in RBC (unknown origin) assessed as hemolysis after 48 hrs at 20 to 80 ug/ml by spectrophotometry; format: cell-based, Erythrocyte; details: red blood cells (RBC); read-out: Activity
How it was run: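 Red blood cells at 5% hematocrit in RPMI 1640 exposed to 20, 40 and 80 µg/mL for 48 h at 37 °C; free hemoglobin read spectrophotometrically at 542 nm.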

Molecule O=CN1N=C(c2cccc(Nc3ccnc4cc(Cl)ccc34)c2)CC1c1ccc(Cl)cc1 (stereo unspecified) has a GI50 (COLO 205) of 1.39 µM, an LC50 (COLO 205) of over 100 µM and a GI50 (NCI-H460) of 0.79 µM. The LC50 (NCI-H460) was over 100 µM, the GI50 (ACHN) was 5.18 µM and the CC50 (ACHN) was over 100 µM. The GI50 (OVCAR-5) was over 100 µM, the LC50 (OVCAR-5) was over 100 µM and the GI50 (HL-60(TB)) was 1.1 µM. The CC50 (HL-60(TB)) was 40.2 µM, the GI50 (NCI/ADR-RES) was 0.76 µM and the CC50 (NCI/ADR-RES) was over 100 µM. It also gave a GI50 (SK-MEL-5) of 1.86 µM, an LC50 (concentration killing 50% of cells present at time zero) (SK-MEL-5) of over 100 µM and a GI50 (OVCAR-3) of 1.2 µM. It also gave an LC50 (OVCAR-3) of over 100 µM, a GI50 (SW-620) of 0.56 µM and an LC50 (SW-620) of over 100 µM. For the same molecule, the GI50 (T47D) was 2.63 µM, the LC50 (concentration giving 50% cell kill relative to time zero) (T47D) was over 100 µM and the GI50 (NCI-H522) was 0.8 µM. The CC50 (NCI-H522) was over 100 µM, the GI50 (RPMI-8226) was 2.45 µM and the LC50 (concentration killing 50% of cells) (RPMI-8226) was over 100 µM. The GI50 (SF-295) was 1.06 µM, the LC50 (SF-295) was over 100 µM and the LC50 (UACC-257) was over 100 µM. The GI50 (BT-549) was 1.36 µM, the LC50 (50% net cell kill vs time zero) (BT-549) was over 100 µM and the GI50 (HOP-62) was 1.91 µM. The LC50 (50% lethal concentration) (HOP-62) was over 100 µM, the GI50 (K562) was 0.41 µM and the LC50 (concentration killing 50% of cells) (K562) was over 100 µM. The GI50 [1] was over 100 µM, the LC50 [1] was over 100 µM and the GI50 (NCI-H23) was 2.48 µM. It also gave a CC50 (NCI-H23) of over 100 µM, a GI50 (MOLT-4) of 1.92 µM and an LC50 (MOLT-4) of over 100 µM. For the same molecule, the GI50 (SNB-75) was 1.58 µM, the LC50 (50% net cell kill) (SNB-75) was over 100 µM and the GI50 (SN12C) was 3.86 µM. It also gave an LC50 (50% net cell kill relative to time zero) (SN12C) of over 100 µM and an inhibition at 20 µg/mL (Plasmodium falciparum) of 7%.
O=CN1N=C(c2cccc(Nc3ccnc4cc(Cl)ccc34)c2)CC1c1ccccc1 (stereo unspecified) gave a GI50 (COLO 205) of 0.36 µM, an LC50 (COLO 205) of 7.92 µM and a GI50 (NCI-H460) of 0.41 µM. It also gave an LC50 (NCI-H460) of over 100 µM, a GI50 (ACHN) of 0.86 µM and a CC50 (ACHN) of over 100 µM. It also gave a GI50 (OVCAR-5) of 1.38 µM, an LC50 (OVCAR-5) of over 100 µM and a GI50 (HL-60(TB)) of 0.2 µM. For the same molecule, the CC50 (HL-60(TB)) was 4.56 µM, the GI50 (NCI/ADR-RES) was 0.29 µM and the CC50 (NCI/ADR-RES) was over 100 µM. The GI50 (SK-MEL-5) was 0.29 µM, the LC50 (concentration killing 50% of cells present at time zero) (SK-MEL-5) was 64.2 µM and the GI50 (OVCAR-3) was 0.28 µM. For the same molecule, the LC50 (OVCAR-3) was 7.38 µM, the GI50 (SW-620) was 0.35 µM and the LC50 (SW-620) was over 100 µM. For the same molecule, the GI50 (T47D) was 0.34 µM, the LC50 (concentration giving 50% cell kill relative to time zero) (T47D) was over 100 µM and the GI50 (NCI-H522) was 0.21 µM. It also gave a CC50 (NCI-H522) of over 100 µM, a GI50 (RPMI-8226) of 0.49 µM and an LC50 (concentration killing 50% of cells) (RPMI-8226) of over 100 µM. The GI50 (SF-295) was 0.37 µM, the LC50 (SF-295) was 41.2 µM and the GI50 (UACC-257) was 0.33 µM. The LC50 (UACC-257) was over 100 µM, the GI50 (BT-549) was 0.21 µM and the LC50 (50% net cell kill vs time zero) (BT-549) was 30.9 µM. The GI50 (HOP-62) was 0.51 µM, the LC50 (50% lethal concentration) (HOP-62) was over 100 µM and the GI50 (K562) was 0.26 µM. It also gave an LC50 (concentration killing 50% of cells) (K562) of over 100 µM, a GI50 [1] of 0.95 µM and an LC50 [1] of over 100 µM. The GI50 (NCI-H23) was 0.61 µM, the CC50 (NCI-H23) was over 100 µM and the GI50 (MOLT-4) was 0.39 µM. The LC50 (MOLT-4) was over 100 µM, the GI50 (SNB-75) was 0.22 µM and the LC50 (50% net cell kill) (SNB-75) was over 100 µM. For the same molecule, the GI50 (SN12C) was 0.63 µM, the LC50 (50% net cell kill relative to time zero) (SN12C) was over 100 µM and the inhibition at 20 µg/mL (Plasmodium falciparum) was 0%.
O=CN1N=C(c2ccc(Nc3ccnc4cc(Cl)ccc34)cc2)CC1c1ccccc1 (stereo unspecified) showed a hemolysis at 48 h [2] of 3.8%, a GI50 (COLO 205) of 2.21 µM and an LC50 (COLO 205) of over 100 µM. For the same molecule, the GI50 (NCI-H460) was 3.96 µM, the LC50 (NCI-H460) was over 100 µM and the GI50 (ACHN) was 4.21 µM. For the same molecule, the CC50 (ACHN) was over 100 µM, the GI50 (OVCAR-5) was 19.8 µM and the LC50 (OVCAR-5) was over 100 µM. For the same molecule, the GI50 (HL-60(TB)) was 2.66 µM, the CC50 (HL-60(TB)) was 72.5 µM and the GI50 (NCI/ADR-RES) was 2.69 µM. The CC50 (NCI/ADR-RES) was over 100 µM, the GI50 (SK-MEL-5) was 1.38 µM and the LC50 (concentration killing 50% of cells present at time zero) (SK-MEL-5) was 11.2 µM. For the same molecule, the GI50 (OVCAR-3) was 2.78 µM, the LC50 (OVCAR-3) was 43.2 µM and the GI50 (SW-620) was 2.73 µM. The LC50 (SW-620) was 68.7 µM, the GI50 (T47D) was 2.18 µM and the LC50 (concentration giving 50% cell kill relative to time zero) (T47D) was over 100 µM. The GI50 (RPMI-8226) was 2.55 µM, the LC50 (concentration killing 50% of cells) (RPMI-8226) was over 100 µM and the GI50 (SF-295) was 2.41 µM. It also gave an LC50 (SF-295) of over 100 µM, a GI50 (UACC-257) of 10.1 µM and an LC50 (UACC-257) of over 100 µM. For the same molecule, the GI50 (BT-549) was 3.81 µM, the LC50 (50% net cell kill vs time zero) (BT-549) was 53.8 µM and the GI50 (HOP-62) was 5.26 µM. It also gave an LC50 (50% lethal concentration) (HOP-62) of over 100 µM, a GI50 [1] of 4.94 µM and an LC50 [1] of over 100 µM. It also gave a GI50 (NCI-H23) of 3.64 µM, a CC50 (NCI-H23) of over 100 µM and a GI50 (MOLT-4) of 2.28 µM. For the same molecule, the LC50 (MOLT-4) was over 100 µM, the GI50 (SNB-75) was 5.03 µM and the LC50 (50% net cell kill) (SNB-75) was over 100 µM. For the same molecule, the GI50 (SN12C) was 3.8 µM, the LC50 (50% net cell kill relative to time zero) (SN12C) was over 100 µM and the inhibition at 20 µg/mL (Plasmodium falciparum) was 20.2%.
